The text below walks through data of ChEMBL document CHEMBL1944507, “Structure-activity relationships for amide-, carbamate-, and urea-linked analogues of the tuberculosis drug (6S)-2-nitro-6-{[4-(trifluoromethoxy)benzyl]oxy}-6,7-dihydro-5H-imidazo[2,1-b][1,3]oxazine (PA-824)” (J Med Chem, 2012).

For assay [1], the system named is Mycobacterium tuberculosis. Briefly: Antimicrobial activity against Mycobacterium tuberculosis H37Rv ATCC 27294 harboring pFCA-lux AB gene measured under aerobic condition after 8 days by luminescence analysis. In kind it is functional. To be noted: H37Rv ATCC 27294, 192 h. The essentials: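 MABA: replicating M. tb H37Rv exposed to compound aerobically for 8 days. […] Mean of at least two independent determinations ± SD.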

In assay [2] the test system is Mycobacterium tuberculosis. Briefly: Antimicrobial activity against Mycobacterium tuberculosis H37Rv ATCC 27294 harboring pFCA-lux AB gene measured under anaerobic condition after 11 days by luminescence analysis. To be noted: H37Rv ATCC 27294, 264 h. It is filed as functional. The essentials:
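LORA: luminescence-based low-oxygen-recovery assay on nonreplicating M. tb, 11-day anaerobic exposure. MIC is the mean of at least two independent determinations ± SD.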

≈ marks a conversion by molar mass, not a printed value.

Usually MIC stands for the lowest concentration found to suppress growth. A lower MIC goes with a more susceptible organism. In assay [1], `O=C(N[C@@H]1COc2nc([N+](=O)[O-])cn2C1)c1ccc(OC(F)(F)F)cc1` yielded an MIC of 1.8 µM (≈ 0.67 µg/mL). `O=C(NCc1ccc(-c2ccc(OC(F)(F)F)cc2)cc1)N[C@@H]1COc2nc([N+](=O)[O-])cn2C1`: the figures for the MIC in assay [1] and in assay [2] were 1 µM (≈ 0.477 µg/mL) and 32 µM (≈ 15.3 µg/mL), respectively. As to `O=C(NCc1ccc(-c2ccc(C(F)(F)F)nc2)cc1)N[C@@H]1COc2nc([N+](=O)[O-])cn2C1`, the minimal inhibitory concentration (MIC) was 0.4 µM (≈ 0.185 µg/mL) in assay [1] and greater than 32 µM in assay [2]. For the molecule `O=C(Nc1cccc(-c2ccc(C(F)(F)F)cc2)c1)O[C@@H]1COc2nc([N+](=O)[O-])cn2C1`, the MIC in assay [1] turned out to be 0.04 µM (≈ 0.0179 µg/mL); in assay [2] it was 1 µM (≈ 0.448 µg/mL). Taken in the same sequence, the figures for `O=C(Nc1cccc(-c2ccc(F)cc2)c1)O[C@@H]1COc2nc([N+](=O)[O-])cn2C1` were 0.027 µM (≈ 0.0108 µg/mL) and 1.5 µM (≈ 0.598 µg/mL). Regarding `O=C(Nc1cccc(-c2ccc(OC(F)(F)F)cc2)c1)O[C@@H]1COc2nc([N+](=O)[O-])cn2C1`, the values for the MIC in assay [1] and in assay [2] were 0.06 µM (≈ 0.0279 µg/mL) and 0.85 µM (≈ 0.395 µg/mL), respectively. Taken in the same sequence, the figures for `O=C(Nc1cccc(-c2ccc(C(F)(F)F)nc2)c1)O[C@@H]1COc2nc([N+](=O)[O-])cn2C1` were 0.11 µM (≈ 0.0494 µg/mL) and 2.9 µM (≈ 1.3 µg/mL). With `O=C(Nc1cccc(-c2ccc(F)nc2)c1)O[C@@H]1COc2nc([N+](=O)[O-])cn2C1`, the MIC turned out to be 0.24 µM (≈ 0.0958 µg/mL) in assay [1] and 5.8 µM (≈ 2.32 µg/mL) in assay [2]. In the same order, the values of `O=C(Nc1ccc(-c2ccc(C(F)(F)F)cc2)cc1)O[C@@H]1COc2nc([N+](=O)[O-])cn2C1` are 0.055 µM (≈ 0.0247 µg/mL) and greater than 32 µM. For the molecule `O=C(Nc1ccc(-c2ccc(F)cc2)cc1)O[C@@H]1COc2nc([N+](=O)[O-])cn2C1`, the MIC in assay [1] turned out to be 1.3 µM (≈ 0.518 µg/mL); in assay [2], 18 µM (≈ 7.17 µg/mL). With `O=C(Nc1ccc(-c2ccc(OC(F)(F)F)cc2)cc1)O[C@@H]1COc2nc([N+](=O)[O-])cn2C1`, the MIC in assay [1] was 0.05 µM (≈ 0.0232 µg/mL); in assay [2], greater than 32 µM. Regarding `O=C(Nc1ccc(-c2ccc(C(F)(F)F)nc2)cc1)O[C@@H]1COc2nc([N+](=O)[O-])cn2C1`, the MIC in assay [1] stood at 0.25 µM (≈ 0.112 µg/mL); in assay [2] it was 4.1 µM (≈ 1.84 µg/mL).

For `O=C(Nc1ccc(-c2ccc(F)nc2)cc1)O[C@@H]1COc2nc([N+](=O)[O-])cn2C1`, the results for the MIC in assay [1] and in assay [2] were 0.13 µM (≈ 0.0519 µg/mL) and 4.3 µM (≈ 1.72 µg/mL), respectively. Take `O=C(Nc1ccc(-c2ccnc(C(F)(F)F)c2)cc1)O[C@@H]1COc2nc([N+](=O)[O-])cn2C1`: the results for the MIC in assay [1] and in assay [2] were 0.75 µM (≈ 0.337 µg/mL) and 6.2 µM (≈ 2.79 µg/mL), respectively. On to `O=C(NCc1ccc(-c2ccc(C(F)(F)F)cc2)cc1)O[C@@H]1COc2nc([N+](=O)[O-])cn2C1`, for which the MIC is 0.24 µM (≈ 0.111 µg/mL) in assay [1] and greater than 32 µM in assay [2]. In the same order, the values of `O=C(NCc1ccc(-c2ccc(F)cc2)cc1)O[C@@H]1COc2nc([N+](=O)[O-])cn2C1` are 0.11 µM (≈ 0.0454 µg/mL) and 4.5 µM (≈ 1.86 µg/mL). On to `O=C(NCc1ccc(-c2ccc(OC(F)(F)F)cc2)cc1)O[C@@H]1COc2nc([N+](=O)[O-])cn2C1`, for which the MIC in assay [1] amounted to 0.52 µM (≈ 0.249 µg/mL); in assay [2], 2.4 µM (≈ 1.15 µg/mL). As for `O=C(NCc1ccc(-c2ccc(C(F)(F)F)nc2)cc1)O[C@@H]1COc2nc([N+](=O)[O-])cn2C1`, the results for the MIC in assay [1] and in assay [2] were 0.69 µM (≈ 0.32 µg/mL) and 11 µM (≈ 5.1 µg/mL), respectively. As for `O=C(O[C@@H]1COc2nc([N+](=O)[O-])cn2C1)N1CCN(c2ccc(OC(F)(F)F)cc2)CC1`, the MIC was 0.033 µM (≈ 0.0151 µg/mL) in assay [1] and 1.1 µM (≈ 0.503 µg/mL) in assay [2]. As to `O=C(O[C@@H]1COc2nc([N+](=O)[O-])cn2C1)N1CC[C@H](Oc2ccc(OC(F)(F)F)cc2)C1`, the MIC was 0.06 µM (≈ 0.0275 µg/mL) in assay [1] and 1.6 µM (≈ 0.733 µg/mL) in assay [2]. In the case of `O=C(O[C@@H]1COc2nc([N+](=O)[O-])cn2C1)N1CCC(Oc2ccc(C(F)(F)F)nc2)CC1`, the MIC in assay [1] turned out to be 0.14 µM (≈ 0.064 µg/mL); in assay [2], 27 µM (≈ 12.3 µg/mL). In the same order, the values of `CN(Cc1ccc(OC(F)(F)F)cc1)C1CCN(C(=O)O[C@@H]2COc3nc([N+](=O)[O-])cn3C2)CC1` are 0.18 µM (≈ 0.0899 µg/mL) and 26 µM (≈ 13 µg/mL). `O=C(COc1ccc(OC(F)(F)F)cc1)N[C@@H]1COc2nc([N+](=O)[O-])cn2C1`: the values for the MIC in assay [1] and in assay [2] were 0.16 µM (≈ 0.0644 µg/mL) and 10 µM (≈ 4.02 µg/mL), respectively. In assay [1], `O=[N+]([O-])c1cn2c(n1)OC[C@@H](OCc1ccc(-c3ccc(OC(F)(F)F)cc3)cc1)C2` gave an MIC of 0.35 µM (≈ 0.152 µg/mL).
